Measurements from ChEMBL document CHEMBL1157680, “Isoxazole analogues bind the system xc- transporter: structure-activity relationship and pharmacophore model” (Bioorg Med Chem, 2010).
pIC50, pKi: −log10 of the molar value. Active and inactive are the calls of the source. The rule behind the calls is not given here.

Tests used:
[1] = target: T1, Cystine/glutamate transporter (Homo sapiens) (UniProt Q9UPY5); assay: Inhibition of amino acid transport system xc- in human SNB19 cells assessed as [3H]L-glutamate uptake at 500 uM by liquid scintillation counting; assay type: cell-based; set-up: scale not given: the % may be the effect or the level left; settings: SNB-19
T1 sequence (whole entry): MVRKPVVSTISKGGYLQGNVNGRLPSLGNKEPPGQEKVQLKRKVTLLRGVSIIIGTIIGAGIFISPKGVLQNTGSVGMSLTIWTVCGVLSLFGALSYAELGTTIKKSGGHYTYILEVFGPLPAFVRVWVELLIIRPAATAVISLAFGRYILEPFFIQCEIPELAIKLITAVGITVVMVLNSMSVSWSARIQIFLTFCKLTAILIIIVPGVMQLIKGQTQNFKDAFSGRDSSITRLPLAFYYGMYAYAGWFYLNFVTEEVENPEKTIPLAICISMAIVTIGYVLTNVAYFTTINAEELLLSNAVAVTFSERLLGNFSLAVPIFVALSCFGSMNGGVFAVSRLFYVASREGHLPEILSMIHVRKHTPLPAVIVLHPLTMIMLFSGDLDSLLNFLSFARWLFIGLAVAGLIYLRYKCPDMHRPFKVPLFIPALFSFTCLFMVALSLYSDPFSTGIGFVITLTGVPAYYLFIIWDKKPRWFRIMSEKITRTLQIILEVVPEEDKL
How it was run: (§1)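 Confluent SNB-19 glioma monolayers were refed 2 h before assay, then preincubated 5 min at 30 °C in Na+-free HEPES-buffered Hank's (choline Cl, pH 7.4). Test agent was added together with L-[3H]-glutamate plus unlabeled L-Glu (10–500 μM final). After 5 min at 30 °C, ice-cold washes stopped uptake. Cells were lysed in 0.4 M NaOH and counted by LSC. Results are % of control uptake.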

[2] = target: T1, Cystine/glutamate transporter (Homo sapiens); assay: Inhibition of [3H]L-glutamate uptake at amino acid transport system xc- in human SNB19 cells at 500 uM by liquid scintillation counting; assay type: cell-based; settings: SNB-19; how it was run: as §1
[3] = target: T1, Cystine/glutamate transporter (Homo sapiens); assay: Inhibition of amino acid transport system xc- in human SNB19 cells assessed as [3H]L-glutamate uptake at 250 uM by liquid scintillation counting; assay type: cell-based; set-up: scale not given: the % may be the effect or the level left; settings: SNB-19; how it was run: as §1
[4] = system: LRM55; assay: Inhibition of amino acid transport system xc- in rat LRM55 cells assessed as [3H]L-glutamate uptake at 500 uM by liquid scintillation counting; assay type: cell-based; set-up: scale not given: the % may be the effect or the level left
[5] = target: T2, Cystine/glutamate transporter (Homo sapiens, UniProt Q9UPY5); assay: Competitive inhibition of [3H]L-glutamate uptake at amino acid transport system xc- in human SNB19 cells by liquid scintillation counting; assay type: cell-based, SNB-19
T2 sequence (Q9UPY5 whole entry): T1 sequence (whole entry)
How it was run: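 SNB-19 glioma monolayers were assayed in Na+-free choline-HEPES Hank's buffer, pH 7.4, at 30 °C. L-[3H]-glutamate with L-Glu (10–500 μM final) and inhibitor were added simultaneously for 5 min. Radioactivity in NaOH lysates was counted by LSC. Ki came from a replot of Km,app values, or from IC50 inhibition curves using the Cheng-Prusoff equation.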

[6] = target: T1, Cystine/glutamate transporter (Homo sapiens); assay: Activity at amino acid transport system xc- in human SNB19 cells assessed as induction of L-glutamate efflux at 500 uM by fluorometric assay; assay type: cell-based; settings: SNB-19
How it was run: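 Paired SNB-19 coverslips were rinsed 10 min in Na+-free HBHS, then placed in a stirred cuvette (2 ml HBHS, 30 °C). NADP+ (1 mM) was added at 0 s and glutamate dehydrogenase (33 U) at 60 s, then the test substrate. L-Glu efflux was followed in real time as NADPH fluorescence. Triton X-100 (0.5%) gave total cellular L-Glu. Efflux was quantified from a cell-free standard curve.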

[7] = target: T2, Cystine/glutamate transporter; assay: Inhibition of amino acid transport system xc- in human SNB19 cells assessed as [3H]L-glutamate uptake by liquid scintillation counting; assay type: cell-based, SNB-19
[8] = target: T1, Cystine/glutamate transporter (Homo sapiens); settings: SNB-19, 500 uM

| Compound | Activity [1] [%] | Activity [3] [%] | further results |
| --- | --- | --- | --- |
| C/C(=N\Nc1ccccc1[N+](=O)[O-])c1c(C(=O)O)noc1C | 97 | – | – |
| Cc1nn(-c2cc(C(F)(F)F)cc(C(F)(F)F)c2)c(=O)c2noc(C)c12 | 82 | – | inhibition [2]: 18% |
| Cc1nn(-c2ccc([N+](=O)[O-])cc2)c(=O)c2noc(C)c12 | 85 | – | inhibition [2]: 15% |
| C/C(=N\NC(=O)Nc1ccccc1)c1c(C(=O)O)noc1C | – | 76 | – |
| COc1ccc(-n2nc(C)c3c(C)onc3c2=O)cc1 | 92 | – | – |
| Cc1nn(-c2cccc([N+](=O)[O-])c2)c(=O)c2noc(C)c12 | 96 | – | – |
| COC(C)c1onc(C(=O)O)c1C[C@H](N)C(=O)O (mixture of isomers) | – | 115 | – |
| CCOC(=O)c1noc(C)c1/C(C)=N/NS(=O)(=O)c1ccccc1 | – | 96 | – |
| Cc1onc(C(=O)O)c1C[C@H](N)C(=O)O | – | 98 | – |
| C/C(=N\Nc1ccccc1)c1c(C(=O)O)noc1C | 56 | – | inhibition [2]: 44% |
| N[C@@H](Cc1c(C(=O)O)noc1COCc1ccccc1)C(=O)O (racemic) | – | 70 | – |
| Cc1onc(O)c1C[C@H](N)C(=O)O | – | – | Activity [4]: 95% |
| Cc1nn(-c2ccc(F)cc2)c(=O)c2noc(C)c12 | 86 | – | – |
| C/C(=N\Nc1ccc([N+](=O)[O-])cc1[N+](=O)[O-])c1c(C(=O)O)noc1C | 45 | 73 | pKi [5]: 3.83; Activity [6]: inactive; pIC50 [7]: 3.54 |
| Cc1onc(C(=O)O)c1CC(N)P(=O)(O)O (racemic) | – | 107 | – |
| C/C(=N\NS(=O)(=O)c1ccccc1)c1c(C(=O)O)noc1C | – | 101 | – |
| C/C(=N\Nc1cc(C(F)(F)F)cc(C(F)(F)F)c1)c1c(C(=O)O)noc1C | 14 | – | pKi [5]: 4.19; inhibition [2]: 86%; Activity [6]: inactive; pIC50 [7]: 3.89 |

| Compound | Activity [1] [%] | Activity [3] [%] | further results |
| --- | --- | --- | --- |
| CCc1onc(C(=O)O)c1C[C@H](N)C(=O)O | – | 92 | – |
| N[C@@H](Cc1c(C(=O)O)noc1CCc1ccc2ccccc2c1)C(=O)O | – | 37 | pKi [5]: 4.28; inhibition [8]: Active; Activity [6]: inactive |
| Cc1onc(C(=O)O)c1CC(N)C(=O)O (racemic) | – | 101 | – |
| Cc1nn(-c2ccc(C(F)(F)F)cc2)c(=O)c2noc(C)c12 | 99 | – | – |
| C/C(=N\Nc1ccc([N+](=O)[O-])cc1[N+](=O)[O-])c1c(C(=O)O)noc1COCc1ccc2ccccc2c1 | 95 | – | – |
| Cc1nn(-c2ccccc2)c(=O)c2noc(C)c12 | 74 | – | inhibition [2]: 26% |
| C/C(=N\NC(N)=O)c1c(C(=O)O)noc1C | – | 91 | – |
| COCc1onc(C(=O)O)c1C[C@H](N)C(=O)O | – | 98 | – |
| N[C@@H](Cc1c(C(=O)O)noc1CCc1ccccc1)C(=O)O | – | 70 | – |
| Cc1ccc(-n2nc(C)c3c(C)onc3c2=O)cc1 | 94 | – | – |
| Cc1nn(-c2ccc(F)cc2F)c(=O)c2noc(C)c12 | 95 | – | – |
| C/C(=N\Nc1ccc([N+](=O)[O-])cc1[N+](=O)[O-])c1c(C(=O)O)noc1CCc1ccc2ccccc2c1 | 45 | – | pKi [5]: 3.95; Activity [6]: inactive; pIC50 [7]: 3.65 |
| Cc1nn(-c2cc(Cl)cc(Cl)c2)c(=O)c2noc(C)c12 | 89 | – | – |
| N[C@@H](Cc1c(C(=O)O)noc1CCc1cccc2ccccc12)C(=O)O | – | 47 | pKi [5]: 3.93; Activity [6]: inactive |
| CCOC(=O)c1noc(C)c1/C(C)=N/NC(N)=O | – | 103 | – |
| C/C(=N\Nc1ccc([N+](=O)[O-])cc1)c1c(C(=O)O)noc1C | 22 | – | pKi [5]: 4.22; inhibition [2]: 78%; Activity [6]: inactive; pIC50 [7]: 3.90 |
